{
  "source": "ChEMBL document CHEMBL1629696",
  "about": "“Identification of a novel transposon (Tn6072) and a truncated staphylococcal cassette chromosome mec element in methicillin-resistant Staphylococcus aureus ST239” (2010)",
  "format_in_all_cases": "functional",
  "key": {"Staphylococcus aureus [1]": {"test_system": "Staphylococcus aureus", "assay": "Antimicrobial activity against methicillin-resistant Staphylococcus aureus 16652 by broth dilution method", "summary_of_the_method": "(§1)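 Oxacillin MIC by broth dilution per CLSI guidelines, on clinical MRSA isolates collected March 2004–June 2005 at a county hospital in Braşov, Romania. Bacterial suspensions were incubated 24 h at 37°C and growth was read as OD600. S. aureus MRSA252 and MSSA476 served as positive and negative controls.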"}, "Staphylococcus aureus [2]": {"test_system": "Staphylococcus aureus", "assay": "Antimicrobial activity against methicillin-resistant Staphylococcus aureus 16702 by broth dilution method", "summary_of_the_method": "as §1"}, "Staphylococcus aureus [3]": {"test_system": "Staphylococcus aureus", "assay": "Antimicrobial activity against methicillin-resistant Staphylococcus aureus 16695 by broth dilution method", "summary_of_the_method": "as §1"}, "Staphylococcus aureus [4]": {"test_system": "Staphylococcus aureus", "assay": "Antimicrobial activity against methicillin-resistant Staphylococcus aureus 16698 by broth dilution method", "summary_of_the_method": "as §1"}, "Staphylococcus aureus [5]": {"test_system": "Staphylococcus aureus", "assay": "Antimicrobial activity against methicillin-resistant Staphylococcus aureus 16703 by broth dilution method", "summary_of_the_method": "as §1"}, "Staphylococcus aureus [6]": {"test_system": "Staphylococcus aureus", "assay": "Antimicrobial activity against methicillin-resistant Staphylococcus aureus 16677 by broth dilution method", "summary_of_the_method": "as §1"}, "Staphylococcus aureus [7]": {"test_system": "Staphylococcus aureus", "assay": "Antimicrobial activity against methicillin-resistant Staphylococcus aureus 16699 by broth dilution method", "summary_of_the_method": "as §1"}, "Staphylococcus aureus [8]": {"test_system": "Staphylococcus aureus", "assay": "Antimicrobial activity against methicillin-resistant Staphylococcus aureus 16653 by broth dilution method", "summary_of_the_method": "as §1"}, "Staphylococcus aureus [9]": {"test_system": "Staphylococcus aureus", "assay": "Antimicrobial activity against methicillin-resistant Staphylococcus aureus 16678 by broth dilution method", "summary_of_the_method": "as §1"}, "Staphylococcus aureus [10]": {"test_system": "Staphylococcus aureus", "assay": "Antimicrobial activity against methicillin-resistant Staphylococcus aureus 16670 by broth dilution method", "summary_of_the_method": "as §1"}, "Staphylococcus aureus [11]": {"test_system": "Staphylococcus aureus", "assay": "Antimicrobial activity against methicillin-resistant Staphylococcus aureus 16646 by broth dilution method", "summary_of_the_method": "as §1"}, "Staphylococcus aureus [12]": {"test_system": "Staphylococcus aureus", "assay": "Antimicrobial activity against methicillin-resistant Staphylococcus aureus 16676 by broth dilution method", "summary_of_the_method": "as §1"}, "Staphylococcus aureus [13]": {"test_system": "Staphylococcus aureus", "assay": "Antimicrobial activity against methicillin-resistant Staphylococcus aureus 16687 by broth dilution method", "summary_of_the_method": "as §1"}, "Staphylococcus aureus [14]": {"test_system": "Staphylococcus aureus", "assay": "Antimicrobial activity against methicillin-resistant Staphylococcus aureus 85/2082 by broth dilution method"}, "Staphylococcus aureus [15]": {"test_system": "Staphylococcus aureus", "assay": "Antimicrobial activity against methicillin-resistant Staphylococcus aureus 16708 by broth dilution method", "summary_of_the_method": "as §1"}, "Staphylococcus aureus [16]": {"test_system": "Staphylococcus aureus", "assay": "Antimicrobial activity against methicillin-resistant Staphylococcus aureus 16700 by broth dilution method", "summary_of_the_method": "as §1"}, "Staphylococcus aureus [17]": {"test_system": "Staphylococcus aureus", "assay": "Antimicrobial activity against methicillin-resistant Staphylococcus aureus 16684 by broth dilution method", "summary_of_the_method": "as §1"}, "Staphylococcus aureus [18]": {"test_system": "Staphylococcus aureus", "assay": "Antimicrobial activity against methicillin-resistant Staphylococcus aureus 16671 by broth dilution method", "summary_of_the_method": "as §1"}, "Staphylococcus aureus [19]": {"test_system": "Staphylococcus aureus", "assay": "Antimicrobial activity against methicillin-resistant Staphylococcus aureus 16666 by broth dilution method", "summary_of_the_method": "as §1"}, "Staphylococcus aureus [20]": {"test_system": "Staphylococcus aureus", "assay": "Antimicrobial activity against methicillin-resistant Staphylococcus aureus 16679 by broth dilution method", "summary_of_the_method": "as §1"}, "Staphylococcus aureus [21]": {"test_system": "Staphylococcus aureus", "assay": "Antimicrobial activity against methicillin-resistant Staphylococcus aureus 16691 by broth dilution method", "summary_of_the_method": "as §1"}, "Staphylococcus aureus [22]": {"test_system": "Staphylococcus aureus", "assay": "Antimicrobial activity against methicillin-resistant Staphylococcus aureus 16674 by broth dilution method", "summary_of_the_method": "as §1"}, "Staphylococcus aureus [23]": {"test_system": "Staphylococcus aureus", "assay": "Antimicrobial activity against methicillin-resistant Staphylococcus aureus 16692 by broth dilution method", "summary_of_the_method": "as §1"}, "Staphylococcus aureus [24]": {"test_system": "Staphylococcus aureus", "assay": "Antimicrobial activity against methicillin-resistant Staphylococcus aureus 16688 by broth dilution method", "summary_of_the_method": "as §1"}, "Staphylococcus aureus [25]": {"test_system": "Staphylococcus aureus", "assay": "Antimicrobial activity against methicillin-resistant Staphylococcus aureus 16645 by broth dilution method", "summary_of_the_method": "as §1"}, "Staphylococcus aureus [26]": {"test_system": "Staphylococcus aureus", "assay": "Antimicrobial activity against methicillin-resistant Staphylococcus aureus 16658 by broth dilution method", "summary_of_the_method": "as §1"}, "Staphylococcus aureus [27]": {"test_system": "Staphylococcus aureus", "assay": "Antimicrobial activity against methicillin-resistant Staphylococcus aureus 16672 by broth dilution method", "summary_of_the_method": "as §1"}, "Staphylococcus aureus [28]": {"test_system": "Staphylococcus aureus", "assay": "Antimicrobial activity against methicillin-resistant Staphylococcus aureus 16651 by broth dilution method", "summary_of_the_method": "as §1"}, "Staphylococcus aureus [29]": {"test_system": "Staphylococcus aureus", "assay": "Antimicrobial activity against methicillin-resistant Staphylococcus aureus 16683 by broth dilution method", "summary_of_the_method": "as §1"}, "Staphylococcus aureus [30]": {"test_system": "Staphylococcus aureus", "assay": "Antimicrobial activity against methicillin-resistant Staphylococcus aureus 16686 by broth dilution method", "summary_of_the_method": "as §1"}, "Staphylococcus aureus [31]": {"test_system": "Staphylococcus aureus", "assay": "Antimicrobial activity against methicillin-resistant Staphylococcus aureus 16704 by broth dilution method", "summary_of_the_method": "as §1"}, "Staphylococcus aureus [32]": {"test_system": "Staphylococcus aureus", "assay": "Antimicrobial activity against methicillin-resistant Staphylococcus aureus 16696 by broth dilution method", "summary_of_the_method": "as §1"}, "Staphylococcus aureus [33]": {"test_system": "Staphylococcus aureus", "assay": "Antimicrobial activity against methicillin-resistant Staphylococcus aureus 16689 by broth dilution method", "summary_of_the_method": "as §1"}, "Staphylococcus aureus [34]": {"test_system": "Staphylococcus aureus", "assay": "Antimicrobial activity against methicillin-resistant Staphylococcus aureus 16680 by broth dilution method", "summary_of_the_method": "as §1"}, "Staphylococcus aureus [35]": {"test_system": "Staphylococcus aureus", "assay": "Antimicrobial activity against methicillin-resistant Staphylococcus aureus HDG2 by broth dilution method"}, "Staphylococcus aureus [36]": {"test_system": "Staphylococcus aureus", "assay": "Antimicrobial activity against methicillin-resistant Staphylococcus aureus 16656 by broth dilution method", "summary_of_the_method": "as §1"}},
  "data": [
    {"molecule": "Cc1onc(-c2ccccc2)c1C(=O)N[C@@H]1C(=O)N2[C@@H]1SC(C)(C)[C@@H]2C(=O)O", "note": "[OXACILLIN]", "values": [
      {"measurement": "MIC", "setting": "Staphylococcus aureus [1]", "value": 512, "unit": "µg/mL"},
      {"measurement": "MIC", "setting": "Staphylococcus aureus [2]", "value": 512, "unit": "µg/mL"},
      {"measurement": "MIC", "setting": "Staphylococcus aureus [3]", "value": 512, "unit": "µg/mL"},
      {"measurement": "MIC", "setting": "Staphylococcus aureus [4]", "value": 512, "unit": "µg/mL"},
      {"measurement": "MIC", "setting": "Staphylococcus aureus [5]", "value": 256, "unit": "µg/mL"},
      {"measurement": "MIC", "setting": "Staphylococcus aureus [6]", "value": 256, "unit": "µg/mL"},
      {"measurement": "MIC", "setting": "Staphylococcus aureus [7]", "value": 256, "unit": "µg/mL"},
      {"measurement": "MIC", "setting": "Staphylococcus aureus [8]", "value": 512, "unit": "µg/mL"},
      {"measurement": "MIC", "setting": "Staphylococcus aureus [9]", "value": 256, "unit": "µg/mL"},
      {"measurement": "MIC", "setting": "Staphylococcus aureus [10]", "value": 512, "unit": "µg/mL"},
      {"measurement": "MIC", "setting": "Staphylococcus aureus [11]", "value": 512, "unit": "µg/mL"},
      {"measurement": "MIC", "setting": "Staphylococcus aureus [12]", "value": 512, "unit": "µg/mL"},
      {"measurement": "MIC", "setting": "Staphylococcus aureus [13]", "value": 512, "unit": "µg/mL"},
      {"measurement": "MIC", "setting": "Staphylococcus aureus [14]", "value": 16, "unit": "µg/mL"},
      {"measurement": "MIC", "setting": "Staphylococcus aureus [15]", "value": 256, "unit": "µg/mL"},
      {"measurement": "MIC", "setting": "Staphylococcus aureus [16]", "value": 512, "unit": "µg/mL"},
      {"measurement": "MIC", "setting": "Staphylococcus aureus [17]", "value": 256, "unit": "µg/mL"},
      {"measurement": "MIC", "setting": "Staphylococcus aureus [18]", "value": 512, "unit": "µg/mL"},
      {"measurement": "MIC", "setting": "Staphylococcus aureus [19]", "value": 256, "unit": "µg/mL"},
      {"measurement": "MIC", "setting": "Staphylococcus aureus [20]", "value": 512, "unit": "µg/mL"},
      {"measurement": "MIC", "setting": "Staphylococcus aureus [21]", "value": 256, "unit": "µg/mL"},
      {"measurement": "MIC", "setting": "Staphylococcus aureus [22]", "value": 256, "unit": "µg/mL"},
      {"measurement": "MIC", "setting": "Staphylococcus aureus [23]", "value": 256, "unit": "µg/mL"},
      {"measurement": "MIC", "setting": "Staphylococcus aureus [24]", "value": 512, "unit": "µg/mL"},
      {"measurement": "MIC", "setting": "Staphylococcus aureus [25]", "value": "> 512", "unit": "µg/mL"},
      {"measurement": "MIC", "setting": "Staphylococcus aureus [26]", "value": 256, "unit": "µg/mL"},
      {"measurement": "MIC", "setting": "Staphylococcus aureus [27]", "value": 8, "unit": "µg/mL"},
      {"measurement": "MIC", "setting": "Staphylococcus aureus [28]", "value": 512, "unit": "µg/mL"},
      {"measurement": "MIC", "setting": "Staphylococcus aureus [29]", "value": 256, "unit": "µg/mL"},
      {"measurement": "MIC", "setting": "Staphylococcus aureus [30]", "value": 512, "unit": "µg/mL"},
      {"measurement": "MIC", "setting": "Staphylococcus aureus [31]", "value": 512, "unit": "µg/mL"},
      {"measurement": "MIC", "setting": "Staphylococcus aureus [32]", "value": 512, "unit": "µg/mL"},
      {"measurement": "MIC", "setting": "Staphylococcus aureus [33]", "value": 512, "unit": "µg/mL"},
      {"measurement": "MIC", "setting": "Staphylococcus aureus [34]", "value": 512, "unit": "µg/mL"},
      {"measurement": "MIC", "setting": "Staphylococcus aureus [35]", "value": 64, "unit": "µg/mL"},
      {"measurement": "MIC", "setting": "Staphylococcus aureus [36]", "value": 512, "unit": "µg/mL"}
    ]}
  ]
}
